Data set [1] can be described thus: Statistical significance (p value) compared to positive control by Students t-test. Type of data set: ADME. Summed up:
(§1)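 Same arachidonic acid ear-edema model: 2 mg total topical dose in acetone, given 60 min before arachidonic acid, with 8 animals per group. Edema is measured by ear plug weight 1 h after arachidonic acid. p values come from Student's t-test against the concurrent arachidonic acid positive control. Thresholds are given as + (≤0.05) and so on.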

Data set [2] in a line: Partition coefficient (logP). Type of data set: physicochemical. The following applies: octanol/water. Summed up:
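Lipophilicity (log P) measured by 1-octanol-coated reversed-phase HPLC. The mobile phase is pH 7.4 PBS saturated with 1-octanol, run on RP-18 or C-18 packing. A second system is linked to the first through overlapping series. For the most lipophilic analogues that could not be detected, log P is calculated from Free-Wilson-derived substituent constants assuming additivity.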

Data set [3] concerns Mus musculus. The data set is described as follows: Compound was tested for inhibition of arachidonic acid induced mouse ear edema at 2 mg of dose. Type of data set: functional. Summed up:
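Mouse ear edema induced by arachidonic acid (dissolved in acetone at 100 mg/mL). Test agent is applied topically in acetone, 2 mg/0.02 mL per total dose, 60 min before arachidonic acid. Ear edema is read 1 h later as the weight gain of an 8-mm-diameter ear plug. It is compared with acetone-only and arachidonic acid-only controls run in the same experiment. n = 8 per group; percent inhibition is reported as mean.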

Data set [4] in a line: Statistical significance, p values as compared to positive control by students t-test; NS=Not significant. Format: ADME. Summed up: as §1

Each structure is given as a SMILES string.

As a reminder, the logP is the decadic logarithm of the partition coefficient of the neutral form, usually between octanol and water. By Inhibition is commonly meant the relative decrease from the control value, in per cent. As for `CCCOc1c(OCCC)c(OC(C)=O)c2cc(Cl)ccc2c1OC(C)=O`, in data set [1], the Significance entry is “<= 0.001”. In data set [2], this molecule displayed a logP of 5.2. Further, the Inhibition in data set [3] is given as 50%.

Regarding `CCOc1c(OCC)c(OC(=O)C(C)(C)C)c2cc(Cl)ccc2c1OC(=O)C(C)(C)C`, in data set [1], the Significance result is “<= 0.001”. Also, the logP in data set [2] was 7.4. In addition, the Inhibition in data set [3] was determined as 19%.

Consider `COc1c(OC)c(OC(=O)C(C)C)c2cc(Cl)ccc2c1OC(=O)C(C)C`, for which the Significance result in data set [1] was “<= 0.01”. In data set [2], this molecule returned a logP of 5.4. For the same molecule, the Inhibition in data set [3] is 23%.

For `CCC(=O)Oc1c(OC)c(OC)c(OC(=O)CC)c2c(C)cccc12`, the Significance result in data set [1] is “<= 0.01”. The logP in data set [2] was found to be 3.9. Also, the Inhibition in data set [3] was determined as 24%.

For `COc1c(OC)c(OC(=O)C(C)(C)C)c2cc(C)ccc2c1OC(=O)C(C)(C)C`, in data set [2], the logP is 6.1. In addition, in data set [4], the Significance result is given as “Not Active”. Also, the Inhibition in data set [3] is recorded as 11%.

Turning to `COc1c(OC)c(OC(C)=O)c2cc(C)c(C)cc2c1OC(C)=O`, the Significance result in data set [1] is listed as “<= 0.001”. The lipophilicity (logP) in data set [2] stood at 3.14. Besides, the Inhibition in data set [3] amounted to 19%.

As to `CCCOc1c(OCCC)c(OC(=O)C(C)(C)C)c2cc(Cl)ccc2c1OC(=O)C(C)(C)C`, in data set [1], the Significance entry is on record as “<= 0.05”. Besides, the logP in data set [2] is 8.5. Further, in data set [3], the Inhibition is on record as 16%.

Consider `CC(=O)Oc1c(OC(C)C)c(OC(C)C)c(OC(C)=O)c2cc(Cl)ccc12`, for which, in data set [1], the Significance result is given as “<= 0.001”. In data set [2], this molecule came in with a logP of 4.6. For the same molecule, the Inhibition in data set [3] is recorded as 19%.

For `CCCCOc1c(OCCCC)c(OC(C)=O)c2cc(Cl)ccc2c1OC(C)=O`, the Significance entry in data set [1] is “<= 0.01”. The molecule also displayed a logP in data set [2] of 5.9. The Inhibition in data set [3] is given as 23%.

On to `COc1c(OC)c(OC(C)=O)c2cc(C)ccc2c1OC(C)=O`, for which the Significance result in data set [1] is “<= 0.001”. This molecule also came in with a logP in data set [2] of 2.86. Also, the Inhibition in data set [3] stood at 40%.

`CCC(=O)Oc1c(OC)c(OC)c(OC(=O)CC)c2cc(C)ccc12`: in data set [1], the Significance entry was “<= 0.001”. The log partition coefficient (logP) in data set [2] was 3.9. Further, the Inhibition in data set [3] is recorded as 39%.

For `CCCOc1c(OCCC)c(OC(=O)C(C)C)c2cc(Cl)ccc2c1OC(=O)C(C)C`, the Significance result in data set [1] was “<= 0.01”. Besides, the logP in data set [2] is 7.5. For the same molecule, the Inhibition in data set [3] came out at 28%.

Consider `CCCC(=O)Oc1c(OC)c(OC)c(OC(=O)CCC)c2ccccc12`, for which the Significance entry in data set [1] is reported as “<= 0.001”. In data set [2], this molecule displayed a logP of 4.64. In data set [3], the Inhibition stood at 59%.

Regarding `CC(C)Oc1c(OC(C)C)c(OC(=O)C(C)(C)C)c2cc(Cl)ccc2c1OC(=O)C(C)(C)C`, the Significance entry in data set [1] is given as “<= 0.001”. The molecule also came in with a logP in data set [2] of 7.9. Besides, the Inhibition in data set [3] is on record as 26%.

Turning to `CCC(=O)Oc1c(OC)c(OC)c(OC(=O)CC)c2cc(OC)ccc12`, the Significance entry in data set [1] is reported as “<= 0.01”. The molecule further came in with a logP in data set [2] of 3.28. Also, the Inhibition in data set [3] was found to be 49%.

Turning to `COc1c(OC)c(OC(C)=O)c2cc(F)ccc2c1OC(C)=O`, in data set [1], the Significance result is on record as “<= 0.001”. Besides, in data set [2], the lipophilicity (logP) came out at 2.75. Further, the Inhibition in data set [3] came out at 40%.

Turning to `COc1c(OC)c(OC(C)=O)c2c(OC)cccc2c1OC(C)=O`, the Significance entry in data set [1] was “<= 0.01”. The same molecule yielded a logP in data set [2] of 2.43. The Inhibition in data set [3] was found to be 47%.

Consider `CCOc1c(OCC)c(OC(C)=O)c2cc(Cl)ccc2c1OC(C)=O`, for which the Significance result in data set [1] is recorded as “<= 0.001”. The molecule further returned a logP in data set [2] of 4. For the same molecule, the Inhibition in data set [3] was 38%.

Take `COc1c(OC)c(OC(C)=O)c2cc(Br)ccc2c1OC(C)=O`: the Significance result in data set [1] is recorded as “<= 0.001”. Besides, the logP in data set [2] came to 3.39. In data set [3], the Inhibition was 42%.

As to `COc1c(OC)c(OC(=O)c2ccccc2)c2cc(Cl)ccc2c1OC(=O)c1ccccc1`, the Significance result in data set [1] is reported as “<= 0.05”. This molecule showed a logP in data set [2] of 6.7. The Inhibition in data set [3] was determined as 18%.

Consider `CCOc1c(OCC)c(OC(=O)C(C)C)c2cc(Cl)ccc2c1OC(=O)C(C)C`, for which the Significance entry in data set [1] is listed as “<= 0.05”. The molecule further displayed a log partition coefficient (logP) in data set [2] of 6.4. Besides, in data set [3], the Inhibition was determined as 11%.

As to `CCC(=O)Oc1c(OC)c(OC)c(OC(=O)CC)c2c(OC)cccc12`, in data set [1], the Significance entry is “<= 0.001”. In data set [2], this molecule registered a logP of 3.44. In addition, the Inhibition in data set [3] came out at 57%.

As for `COc1c(OC)c(OC(C)=O)c2c(Sc3ccccc3)cccc2c1OC(C)=O`, the Significance result in data set [1] is listed as “<= 0.001”. In data set [2], this molecule gave a logP of 4.2. The Inhibition in data set [3] is recorded as 42%.

On to `CCC(=O)Oc1c(OC)c(OC)c(OC(=O)CC)c2cc(C)c(C)cc12`, for which the Significance result in data set [1] is “<= 0.001”. The lipophilicity (logP) in data set [2] came out at 4.2. For the same molecule, the Inhibition in data set [3] amounted to 26%.

Consider `COc1c(OC)c(OC(C)=O)c2c(C)cccc2c1OC(C)=O`, for which, in data set [1] (read-out: Significance), the Significance is below 0.001. In addition, the logP in data set [2] was 2.8. The Inhibition in data set [3] is 22%.

On to `CSc1c(SC)c(OC(C)=O)c2cc(Cl)ccc2c1OC(C)=O`, for which, in data set [4], the Significance entry is reported as “Not Active”. Besides, the Inhibition in data set [3] is reported as -2%.

Regarding `COc1c(OC)c(OC(C)=O)c2ccccc2c1OC(C)=O`, the Significance entry in data set [1] is given as “<= 0.05”. In data set [2], this molecule came in with a logP of 2.39. For the same molecule, the Inhibition in data set [3] turned out to be 19%.

For the molecule `COc1c(OC)c(OC(=O)C(C)C)c2ccccc2c1OC(=O)C(C)C`, the Significance entry in data set [1] is on record as “<= 0.001”. This molecule registered a logP in data set [2] of 4.61. Moreover, the Inhibition in data set [3] worked out at 53%.

Regarding `COc1c(OC)c(OC(=O)C(C)C)c2cc(C)c(C)cc2c1OC(=O)C(C)C`, in data set [1], the Significance result is listed as “<= 0.001”. This molecule also came in with a logP in data set [2] of 5.3. Besides, the Inhibition in data set [3] is given as 21%.

In the case of `CCC(=O)Oc1c(OC)c(OC)c(OC(=O)CC)c2ccccc12`, in data set [1], the Significance entry is given as “<= 0.01”. The molecule further came in with a logP in data set [2] of 3.44. Besides, the Inhibition in data set [3] amounted to 33%.

Regarding `COc1ccc2c(OC(C)=O)c(OC)c(OC)c(OC(C)=O)c2c1`, the Significance entry in data set [1] is “<= 0.001”. In data set [2], the logP came to 2.39. Further, in data set [3], the Inhibition is 53%.

Consider `CCOc1c(OCC)c(OC(=O)CC)c2cc(Cl)ccc2c1OC(=O)CC`, for which, in data set [1], the Significance result is on record as “<= 0.001”. Also, the logP in data set [2] came to 5.2. Moreover, the Inhibition in data set [3] was found to be 50%.

Take `COc1c(OC)c(OC(C)=O)c2c(C#N)cccc2c1OC(C)=O`: the Significance result in data set [1] was “<= 0.01”. In data set [2], this molecule came in with a logP of 2.51. Also, in data set [3], the Inhibition is recorded as 24%.

Consider `COc1c(OC)c(OC(=O)C(C)(C)C)c2c(OC)cccc2c1OC(=O)C(C)(C)C`, for which the Significance entry in data set [1] was “<= 0.01”. The logP in data set [2] was 5.6. In addition, the Inhibition in data set [3] worked out at 29%.

`CCC(=O)Oc1c(OC)c(OC)c(OC(=O)CC)c2cc(Cl)ccc12`: the Significance result in data set [1] is “<= 0.001”. For the same molecule, the logP in data set [2] is 4.3. For the same molecule, the Inhibition in data set [3] amounted to 49%.

On to `CCCC(=O)Oc1c(OC)c(OC)c(OC(=O)CCC)c2cc(Cl)ccc12`, for which the Significance entry in data set [1] is listed as “<= 0.001”. This molecule had a log partition coefficient (logP) in data set [2] of 5.5. Moreover, in data set [3], the Inhibition came to 58%.

`CCCOc1c(OCCC)c(OC(=O)CC)c2cc(Cl)ccc2c1OC(=O)CC`: in data set [1], the Significance result was “<= 0.001”. The logP in data set [2] came out at 6.4. Besides, the Inhibition in data set [3] came to 30%.

For the origin of these results see ChEMBL document CHEMBL1123347, “Topical nonsteroidal antipsoriatic agents. 1. 1,2,3,4-Tetraoxygenated naphthalene derivatives” (J Med Chem, 1986).
